Experimental data from different studies.
Compare with care: the assays were run in different laboratories.
SLCO1B1: Solute carrier organic anion transporter family member 1B1 (SLCO1B1, Homo sapiens, UniProt Q9Y6L6)
CYP1A2: Cytochrome P450 1A2 (CYP1A2, Homo sapiens, UniProt P05177)
CYP3A4: Cytochrome P450 3A4 (CYP3A4, Homo sapiens, UniProt P08684)

SMILES	target	test	system	conditions	quantity	result
C[C@H]1C[C@H]2[C@@H]3CCC4=CC(=O)C=C[C@]4(C)[C@@]3(Cl)[C@@H](O)C[C@]2(C)[C@@]1(O)C(=O)CO	SLCO1B1	transporter uptake, inhibitor	–	–	IC50	6.7 µM
Nc1ccc(S(=O)(=O)Nc2ccnn2-c2ccccc2)cc1	CYP1A2	enzyme activity, inhibitor	human, liver microsomes	10 µM	inhibition	-9%
CCCOC(=O)C1CCN(C(=O)c2ccc(N(C)Cc3cnc4nc(N)nc(N)c4n3)cc2)CC1	CYP3A4	enzyme activity, inhibitor, luciferase	–	10 µM	inhibition	-10.1%
O=C(Nc1c2c(cc3c1CCC3)CCC2)NS(=O)(=O)/C=C/c1nccs1	CYP1A2	enzyme activity, inhibitor	human, liver microsomes	2 µM, pH 7.4	inhibition	14.6%
NC(=O)C1CCN(C(=O)c2ccc(NCc3cnc4nc(N)nc(N)c4n3)cc2)CC1	CYP3A4	enzyme activity, inhibitor, luciferase	–	10 µM	inhibition	-4.54%
CN(C(=O)n1cnc(-c2ccc[n+]([O-])c2)c1)C1CCCCC1	SLCO1B1	transporter uptake, inhibitor	HEK293	10 µg/mL	inhibition	~20%
CC(C)(C)OC(=O)NCCCCCC(=O)NCc1cccnc1	CYP3A4	thermal stability	–	–	ΔTm	-0.2 °C
C=CC(=O)Nc1cc(Nc2nccc(Nc3cc(Cl)c(F)cc3C(C)(C)O)n2)c(OC)cc1N1CC[C@@H](N(C)C)C1	CYP3A4	enzyme activity, inhibitor	human, liver microsomes	–	IC50	18.2 µM
CN(CCC(=O)O)C(=O)c1ccc2c(c1)CC[C@@H]1[C@@H]2CC[C@]2(C)C(c3cncc(F)c3)=CC[C@@H]12	SLCO1B1	transporter uptake, inhibitor	–	–	IC50	3.1 µM
COC(=O)C1CCN(C(=O)c2cccc(NCc3cnc4nc(N)nc(N)c4n3)c2)CC1	CYP3A4	enzyme activity, inhibitor, luciferase	–	10 µM	inhibition	-19.5%
CC(C)(C)OC(=O)N[C@H](CSCCC(=O)NCc1cccnc1)Cc1ccccc1	CYP3A4	thermal stability	–	–	ΔTm	-1 °C
